High-throughput results as filed in PubChem.
PREPL inhibitor = human PREPL enzyme inhibition | recombinant PREPL, fluorescence polarization activity-based probe | inhibition, % at 5.96 µM | 320,000 compounds, 0.68% hits; in the data active means inhibition above about 43%;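 further: 0% = enzyme with DMSO and 100% = wells lacking enzyme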
UBC13 inh = inhibitors of human UBC13 polyubiquitin chain formation; AID 485273; inhibition, % at 20 µM; P61088; TR-FRET; 330,000 compounds, 0.47% hits; in the data active means inhibition above about 45%, passing the limit was not always enough
RBBP9 inhibitor = inhibitors of human serine hydrolase RBBP9 | 220,000 compounds, 0.2% hits | recombinant RBBP9, FP-Rh probe fluorescence polarization | inhibition, % at 7.94 µM;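 active means inhibition above the campaign mean of all tested compounds plus 3 SD, cut at about 14% in these data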;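 further: plate controls were DMSO wells with RBBP9 for no effect and wells lacking RBBP9 protein for full effect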
Target sequence (O75884 whole entry, looked up): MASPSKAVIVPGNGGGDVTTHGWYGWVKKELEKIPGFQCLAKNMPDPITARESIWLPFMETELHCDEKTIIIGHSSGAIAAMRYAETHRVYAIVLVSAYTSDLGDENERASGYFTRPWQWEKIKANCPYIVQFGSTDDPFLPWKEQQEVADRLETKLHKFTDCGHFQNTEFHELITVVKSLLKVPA
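Measured by: FP readout at 525/598 nm; material: recombinant human RBBP9; also added: Serine-hydrolase probe FP-Rh, 375 nM pre-mixing; medium: Tris buffer pH 8.0, NaCl, Pluronic; replication: one well per compound; doses: one concentration, 7.94 µM nominal, 0.794% DMSO; timing: preincubation 30 min plus labeling 45 min at 25 °C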
Rin1-Abl PPI inh = inhibitors of human Rin1-Abl protein interaction. 360,000 compounds, 0.4% hits. inhibition, % at 7.35 µM. TR-FRET Rin1/Abl binding, biochemical. AID 588664. P00519+Q13671; in the data active means inhibition above about 5%, passing the limit was not always enough
ALR H2O2 inh = blocks human ALR sulfhydryl oxidase activity; inhibition, % (concentration not given with the values); purified ALR, DTT oxidation, H2O2 HRP-luminol luminescence; P55789; 290,000 compounds, 3.8% hits;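 active means mean replicate inhibition above about 79%, with every replicate also reaching it, limit read from the data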
Target sequence (P55789 whole entry, looked up): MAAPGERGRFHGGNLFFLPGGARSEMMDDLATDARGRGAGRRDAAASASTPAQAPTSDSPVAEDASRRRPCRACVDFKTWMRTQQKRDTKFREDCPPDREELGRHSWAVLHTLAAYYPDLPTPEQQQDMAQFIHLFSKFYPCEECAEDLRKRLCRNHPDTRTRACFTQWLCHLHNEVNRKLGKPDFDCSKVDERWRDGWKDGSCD
SUMO HTRF inh = blocks human SUMOylation mediated by UBC9; P63279; AID 2006; inhibition, % at 35 µM; 290,000 compounds, 0.36% hits; HTRF SUMOylation assay, SAE1/SAE2 + UBC9, in vitro; in the data active means inhibition above about 50%, passing the limit was not always enough
Target sequence (P63279 whole entry, looked up): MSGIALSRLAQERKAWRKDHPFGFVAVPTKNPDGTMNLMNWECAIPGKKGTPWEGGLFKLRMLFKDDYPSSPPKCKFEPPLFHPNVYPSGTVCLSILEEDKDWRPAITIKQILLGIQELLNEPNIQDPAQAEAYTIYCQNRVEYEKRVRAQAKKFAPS
* marks the source's active call; other numbers are inactive results; . = not tested or not shown. Sampled rows, rich in hits. Any-hit rate of the full collection: about 4.3%.

SMILES | PREPL inhibitor | UBC13 inh | RBBP9 inhibitor | Rin1-Abl PPI inh | ALR H2O2 inh | SUMO HTRF inh
COc1cc(OC)cc(-c2n[nH]c(=S)n2-c2ccc3c(c2)OCO3)c1 | 11 | 8 | -14 | 1 | . | -2
O=C(NCCc1ccc(Cl)cc1)c1ccc(=O)[nH]c1 | -7 | -3 | . | 3 | -3 | 13
Nc1ccc2c(c1)C1(CCC2)NC(=O)NC1=O (stereo unspecified) | . | . | . | 2 | . | .
O=C1Nc2cc(C(=O)NCCCN3CCCC3)ccc2S/C1=C/c1cccc(Cl)c1 | . | . | . | -1 | . | .
Cc1nnc(NC(=O)CSc2ccc(-c3ccco3)nn2)s1 | 3 | -7 | -7 | -6 | 97* | 44
O=C(c1ccc(Cl)cc1)N1CCN(c2cccc3[nH]ccc23)CC1 | 25 | -5 | -7 | -4 | 97* | 2
O=C(CSc1nc(O)cc(=O)n1-c1ccccc1)c1ccc(Br)cc1 | 5 | -8 | 6 | 1 | 98* | 16
Cc1[nH]ccc(=O)c1OCc1ccccc1 | -2 | 6 | -4 | 2 | -8 | -1
Cc1ccc(S(=O)(=O)NC2CC(C)(C)NC(C)(C)C2)c(C)c1C | 9 | 5 | . | 2 | -8 | 11
Fc1cccc(F)c1-n1c(CN2CCCCC2)csc1=S | 2 | -8 | -4 | -1 | -1 | -6
CCOc1ccc(S(=O)(=O)N2CCOCC2)cc1[N+](=O)[O-] | 7 | -19 | -10 | 1 | -26 | 24
CCOc1nsc(OCC)n1 | 17 | 6 | -9 | 1 | -5 | 4
CCC(=O)N=c1sc2cc(F)cc(F)c2n1C | 3 | 6 | -10 | -3 | -1 | .
O=C(Nc1ccccc1)C1Cc2ccccc2CN1C(=O)c1ccco1 (stereo unspecified) | 10 | -3 | 0 | 3 | 97* | 24
OC(COCc1cccs1)CN1CCN(c2cccc(Cl)c2)CC1 (stereo unspecified) | 10 | 14 | -6 | 1 | 91* | -10
O=C(NC(=S)NCc1nc2ccccc2[nH]1)c1ccc(F)cc1 | 4 | 6 | 5 | 0 | 76* | 2
COC(=O)c1ccc2c(=O)n(Cc3ccco3)c(SCC(=O)Nc3ccc(C)c(Cl)c3)nc2c1 | 11 | -12 | -11 | -4 | 100* | 47
COc1ccc(N2CCN(C(=O)Cc3coc4cc(C)ccc34)CC2)cc1 | 19 | -8 | -9 | 2 | 45 | 5
O=C1NC(Cc2ccc(O)cc2)c2nc3ccccc3c(=O)n2-c2ncccc21 (stereo unspecified) | . | . | . | 0 | . | .
CCCN(CCC)CCNC(=O)CS(=O)Cc1nc(-c2ccc(C)cc2)oc1C (stereo unspecified) | 13 | 0 | 2 | 1 | 98* | 24
Cc1ccc(NC2CCCN(C(=O)c3ccc(C)c(N4CCNC4=O)c3)C2)cc1C (stereo unspecified) | 38 | -10 | . | 4 | 93* | 5
COc1ccc(C(=O)NCC(=O)NCC(=O)OCC(=O)C(C)(C)C)cc1 | 22 | -2 | -11 | 0 | -5 | 5
Cc1cc(=O)oc2cc(OCCSCCN3CCCC3)ccc12 | -1 | 12 | -9 | -2 | 98* | 28
CC(=O)c1ccccc1Oc1cc(NN2CCCCC2)c([N+](=O)[O-])cc1[N+](=O)[O-] | 11 | -17 | . | -2 | . | -1
CCOC(=O)CSC1=NC(=O)/C(=C/c2ccc(OC)cc2)S1 | -2 | 21 | 1 | 0 | 99* | -1
SMILES | PREPL inhibitor | UBC13 inh | RBBP9 inhibitor | Rin1-Abl PPI inh | ALR H2O2 inh | SUMO HTRF inh
CC(=O)Nc1cncc(-c2ccccc2F)n1 | . | . | . | -1 | . | .
O=C(NCCc1ccc(Cl)cc1)C1CCC(=O)N(C2CCCCCC2)C1 (stereo unspecified) | 23 | -2 | . | 2 | 1 | 1
CCCCNC(=O)CS(=O)Cc1nc(-c2ccc(C)cc2)oc1C (stereo unspecified) | 11 | 2 | -9 | 3 | 99* | 7
CC(=O)c1c(OC(=O)c2ccc(C)cc2)c2ccccc2n1C | 8 | -3 | -4 | -3 | 1 | -23
COc1cccc2c(=O)n(CC(=O)N3CCCc4ccccc43)ccc12 | 4 | 7 | -9 | -2 | . | -16
Cc1csc(NC(=O)CSc2ncnc3c2cnn3-c2ccccc2Cl)n1 | 18 | 8 | -3 | 0 | 99* | -7
OC(CN1CCOCC1)CN(c1ccccc1)c1ccccc1 (stereo unspecified) | 11 | 2 | 6 | 0 | 99* | 15
COc1ccc(-c2nc(CS(=O)CC(=O)NCCCN3CCCC(C)C3)c(C)o2)cc1OC (stereo unspecified) | 1 | 4 | . | 0 | 99* | 7
Cc1[nH]c2ccccc2c1C(=O)CN1CCSCC1 | -1 | -1 | -2 | -2 | 97* | 8
CC(=O)NC(Cc1ccccc1F)C(=O)NC1CCN(C(=O)NCc2ccccc2)CC1 (stereo unspecified) | 0 | 2 | . | -1 | . | -4
Oc1ccccc1Cc1c(O)ccc2ccccc12 | 6 | 4 | . | -2 | 91* | .
Cc1ccc(NC(=O)c2cc(N3C(=O)CCC3=O)ccc2N2CCCCC2)cc1 | 1 | 3 | -10 | 1 | -1 | 21
CCCS(=O)(=O)NC(=O)C1(C)CCN(C(=O)c2ccnc(Cl)c2)C1 (stereo unspecified) | . | . | . | -3 | . | .
CCOc1cc2[nH]c(=S)n(CCOC)c(=O)c2cc1OCC | 8 | 10 | -5 | -2 | 2 | 11
Oc1c(Br)cc(Br)cc1CNc1ccccn1 | -2 | 11 | -5 | 0 | 98* | 2
CC1CN(C(=S)Nc2ccc(Cl)cc2)CC(C)O1 (stereo unspecified) | 7 | 2 | . | 1 | -7 | 3
CC(=O)c1ccc(NC(=O)CN2C(=O)COc3ccc(S(=O)(=O)N4CCCC4)cc32)cc1 | 11 | -6 | . | 3 | -1 | 4
COc1ccc(-c2cnn3c4c(c(C)nc23)CCN4C(C)C)cc1OC | 8 | 6 | -8 | -7 | 3 | 16
CC(Sc1nc(-c2ccc(F)cc2)cs1)C(=O)Nc1ccc(Cl)cn1 (stereo unspecified) | -8 | 1 | 3 | 3 | -5 | -7
CCc1cc(=O)oc2c3c(cc(OCC(=O)NCc4ccccn4)c12)OC(C)(C)CC3 | 15 | 18 | . | -6 | -11 | 39
c1ccc2c3c([nH]c2c1)-c1[nH]ncc1CC3 | 10 | 26 | 6 | 2 | 98* | 17
